From ChEMBL document CHEMBL1961794, “Regulation of circadian behaviour and metabolism by synthetic REV-ERB agonists” (Nature, 2012)
Active and inactive are the calls of the source. The calls are words filed in the database; no cut-off is given here.

Assays:
[1] = biological target: Nuclear receptor ROR-gamma (Homo sapiens) (UniProt P51449); test: Effect on RORG(NR1F3) dependent reporter activity in HEK293 cells at 20 uM; type: cell-based
Method in brief: (§1)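 Specificity panel covering all 48 human nuclear receptors. HEK293 cells cotransfected with Gal4 DNA-binding domain–nuclear receptor fusions and a luciferase reporter. Compound tested at a single 20 μM concentration. Mean ± s.e.m., n=3.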

[2] = Plasma concentration after 4 hours at 10mg/kg ip dose (10mg/ml suspension in 10%DMSO/10%Tween80); type: ADME, organism-based; details: mouse, read-out: Conc_plasma
Method in brief: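 Mice received a single 10 mg/kg i.p. dose as a 10 mg/ml suspension in DMSO/Tween80/water (10/10/80). Plasma was sampled at 1, 2, 4 and 8 h post-injection and drug concentration reported in μM. Mean ± s.e.m., n=3.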

[3] = biological target: Nuclear receptor subfamily 1 group I member 3 (Homo sapiens, UniProt Q14994); test: Effect on CAR(NR1I3) dependent reporter activity in HEK293 cells at 20 uM; type: cell-based; details: hek293, 20 µM; method in brief: as §1
[4] = biological target: Steroidogenic factor 1 (Homo sapiens) (UniProt Q13285); test: Effect on SF1(NR5A1) dependent reporter activity in HEK293 cells at 20 uM; type: cell-based; method in brief: as §1
Steroidogenic factor 1 (Homo sapiens), sequence (Q13285 whole entry): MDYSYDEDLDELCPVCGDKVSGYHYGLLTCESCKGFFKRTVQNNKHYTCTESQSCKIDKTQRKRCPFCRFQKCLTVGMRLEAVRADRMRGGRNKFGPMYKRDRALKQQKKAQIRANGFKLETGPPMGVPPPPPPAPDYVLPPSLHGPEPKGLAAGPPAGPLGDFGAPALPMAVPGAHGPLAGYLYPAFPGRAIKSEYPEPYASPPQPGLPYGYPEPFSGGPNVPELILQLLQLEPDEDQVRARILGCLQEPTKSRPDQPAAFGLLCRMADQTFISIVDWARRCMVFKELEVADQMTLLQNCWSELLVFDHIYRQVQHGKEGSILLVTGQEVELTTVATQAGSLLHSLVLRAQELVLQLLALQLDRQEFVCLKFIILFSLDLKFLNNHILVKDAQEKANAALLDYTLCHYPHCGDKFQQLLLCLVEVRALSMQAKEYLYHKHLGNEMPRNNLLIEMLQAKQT

Mus musculus [5] = test: Change in plasma leptin in diet-induced obese mice over 30 days at 100 mg/kg ip; type: functional, organism-based; design: dose 100 mg/kg; details: C57BL/6
[6] = biological target: Nuclear receptor subfamily 2 group C member 2 (Homo sapiens) (UniProt P49116); test: Effect on TR4(NR2C2) dependent reporter activity in HEK293 cells at 20 uM; type: cell-based
Nuclear receptor subfamily 2 group C member 2 (Homo sapiens), sequence (P49116 whole entry, the tested form may be a part): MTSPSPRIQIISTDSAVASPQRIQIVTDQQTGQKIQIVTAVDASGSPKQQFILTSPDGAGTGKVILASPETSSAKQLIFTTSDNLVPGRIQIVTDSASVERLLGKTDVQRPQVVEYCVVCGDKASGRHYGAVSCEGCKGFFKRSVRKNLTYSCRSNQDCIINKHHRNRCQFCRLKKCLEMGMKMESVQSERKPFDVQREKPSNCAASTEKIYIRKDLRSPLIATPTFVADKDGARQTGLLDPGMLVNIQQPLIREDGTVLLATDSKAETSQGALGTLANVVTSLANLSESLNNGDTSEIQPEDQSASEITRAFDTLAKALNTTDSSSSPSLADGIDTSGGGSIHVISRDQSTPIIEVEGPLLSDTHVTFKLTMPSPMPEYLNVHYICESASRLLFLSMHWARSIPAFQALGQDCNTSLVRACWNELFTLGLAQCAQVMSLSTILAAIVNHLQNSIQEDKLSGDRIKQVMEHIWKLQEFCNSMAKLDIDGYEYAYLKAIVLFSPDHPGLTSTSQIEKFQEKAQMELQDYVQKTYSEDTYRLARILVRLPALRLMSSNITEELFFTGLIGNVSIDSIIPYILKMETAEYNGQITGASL
Method in brief: (§2)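 Cotransfection assay in HEK293 cells with Gal4 DNA-binding domain–nuclear receptor fusions, covering a panel of all 48 human nuclear receptors. Compounds were tested at 20 μM, with reporter luciferase as the read-out. Mean ± s.e.m., n=3.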

[7] = biological target: Nuclear receptor subfamily 0 group B member 1 (Homo sapiens) (UniProt P51843); test: Effect on DAX1(NR0B1) dependent reporter activity in HEK293 cells at 20 uM; type: cell-based; method in brief: as §1
Nuclear receptor subfamily 0 group B member 1 (Homo sapiens), sequence (P51843 whole entry): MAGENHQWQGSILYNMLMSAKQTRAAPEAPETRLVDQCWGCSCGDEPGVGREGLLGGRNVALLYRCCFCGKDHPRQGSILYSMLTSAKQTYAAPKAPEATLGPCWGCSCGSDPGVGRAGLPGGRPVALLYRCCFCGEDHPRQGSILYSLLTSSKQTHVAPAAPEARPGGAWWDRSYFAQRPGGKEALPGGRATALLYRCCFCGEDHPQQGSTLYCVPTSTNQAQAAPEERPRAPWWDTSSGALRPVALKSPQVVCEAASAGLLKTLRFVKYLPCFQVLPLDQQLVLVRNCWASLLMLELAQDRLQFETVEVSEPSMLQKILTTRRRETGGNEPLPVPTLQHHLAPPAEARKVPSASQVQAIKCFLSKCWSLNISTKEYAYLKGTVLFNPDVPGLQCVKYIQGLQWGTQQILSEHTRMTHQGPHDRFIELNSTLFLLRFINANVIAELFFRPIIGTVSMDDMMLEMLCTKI

[8] = biological target: Nuclear receptor subfamily 2 group F member 6 (Homo sapiens) (UniProt P10588); test: Effect on EAR2(NR2F6) dependent reporter activity in HEK293 cells at 20 uM; type: cell-based; method in brief: as §1
Mus musculus [9] = test: Change in plasma insulin in diet-induced obese mice over 30 days at 100 mg/kg ip; type: functional, organism-based; design: dose 100 mg/kg; details: C57BL/6
[10] = biological target: Nuclear receptor subfamily 1 group I member 2 (Homo sapiens, UniProt O75469); test: Effect on PXR(NR1I2) dependent reporter activity in HEK293 cells at 20 uM; type: cell-based; details: hek293, 20 µM; method in brief: as §1
Nuclear receptor subfamily 1 group I member 2, sequence (O75469 whole entry): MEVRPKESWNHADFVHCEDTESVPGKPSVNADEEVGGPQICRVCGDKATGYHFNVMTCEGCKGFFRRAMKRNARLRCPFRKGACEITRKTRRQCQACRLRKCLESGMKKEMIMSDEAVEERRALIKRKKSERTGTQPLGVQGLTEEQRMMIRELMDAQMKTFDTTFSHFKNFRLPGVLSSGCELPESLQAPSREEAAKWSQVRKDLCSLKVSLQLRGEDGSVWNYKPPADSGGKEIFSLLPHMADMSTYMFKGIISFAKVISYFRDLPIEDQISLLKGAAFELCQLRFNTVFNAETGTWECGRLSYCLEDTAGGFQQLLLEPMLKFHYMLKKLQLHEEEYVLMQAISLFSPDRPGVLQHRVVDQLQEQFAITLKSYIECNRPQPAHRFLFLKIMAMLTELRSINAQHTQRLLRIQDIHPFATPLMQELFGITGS

Mus musculus [11] = test: Change in plasma NEFA (non-esterified fatty acids) in diet-induced obese mice over 30 days at 100 mg/kg ip; type: functional, organism-based; design: dose 100 mg/kg; details: C57BL/6
[12] = biological target: Nuclear receptor subfamily 6 group A member 1 (Homo sapiens) (UniProt Q15406); test: Effect on GCNF(NR6A1) dependent reporter activity in HEK293 cells at 20 uM; type: cell-based; method in brief: as §1
[13] = biological target: Nuclear receptor subfamily 4immunitygroup A member 1 (Homo sapiens) (UniProt P22736); test: Effect on GFRP1(NR4A1) dependent reporter activity in HEK293 cells at 20 uM; type: cell-based; method in brief: as §1
[14] = biological target: Progesterone receptor (Homo sapiens) (UniProt P06401); test: Effect on PGR(NR3C3) dependent reporter activity in HEK293 cells at 20 uM; type: cell-based; method in brief: as §1
[15] = biological target: Nuclear receptor subfamily 0 group B member 2 (Homo sapiens) (UniProt Q15466); test: Effect on SHP(NR0B2) dependent reporter activity in HEK293 cells at 20 uM; type: cell-based; method in brief: as §2
Nuclear receptor subfamily 0 group B member 2 (Homo sapiens), sequence (Q15466 whole entry): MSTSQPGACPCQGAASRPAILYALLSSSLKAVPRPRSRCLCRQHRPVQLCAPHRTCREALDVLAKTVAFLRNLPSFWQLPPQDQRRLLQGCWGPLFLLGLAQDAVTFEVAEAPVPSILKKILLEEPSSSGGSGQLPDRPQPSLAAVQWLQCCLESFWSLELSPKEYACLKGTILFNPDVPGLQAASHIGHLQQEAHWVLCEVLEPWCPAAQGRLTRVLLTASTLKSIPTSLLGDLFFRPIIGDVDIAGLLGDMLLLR

[16] = biological target: Photoreceptor-specific nuclear receptor (Homo sapiens) (UniProt Q9Y5X4); test: Effect on PNR(NR2E3) dependent reporter activity in HEK293 cells at 20 uM; type: cell-based; method in brief: as §1
Photoreceptor-specific nuclear receptor (Homo sapiens), sequence (Q9Y5X4 whole entry): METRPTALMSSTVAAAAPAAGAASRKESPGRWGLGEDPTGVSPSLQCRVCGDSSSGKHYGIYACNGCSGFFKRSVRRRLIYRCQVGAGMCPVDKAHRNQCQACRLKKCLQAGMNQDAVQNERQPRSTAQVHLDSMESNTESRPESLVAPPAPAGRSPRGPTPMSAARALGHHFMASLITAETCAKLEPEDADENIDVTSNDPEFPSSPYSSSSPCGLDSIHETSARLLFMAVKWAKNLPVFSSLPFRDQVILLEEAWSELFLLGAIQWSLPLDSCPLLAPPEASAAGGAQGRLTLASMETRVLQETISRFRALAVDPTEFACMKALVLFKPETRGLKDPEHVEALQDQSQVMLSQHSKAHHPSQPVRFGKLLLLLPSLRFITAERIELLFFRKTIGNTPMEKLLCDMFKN

[17] = biological target: Oxysterols receptor LXR-alpha (Homo sapiens) (UniProt Q13133); test: Effect on LXRA(NR1H3) dependent reporter activity in HEK293 cells at 20 uM; type: cell-based; method in brief: as §1
Oxysterols receptor LXR-alpha (Homo sapiens), sequence (Q13133 whole entry): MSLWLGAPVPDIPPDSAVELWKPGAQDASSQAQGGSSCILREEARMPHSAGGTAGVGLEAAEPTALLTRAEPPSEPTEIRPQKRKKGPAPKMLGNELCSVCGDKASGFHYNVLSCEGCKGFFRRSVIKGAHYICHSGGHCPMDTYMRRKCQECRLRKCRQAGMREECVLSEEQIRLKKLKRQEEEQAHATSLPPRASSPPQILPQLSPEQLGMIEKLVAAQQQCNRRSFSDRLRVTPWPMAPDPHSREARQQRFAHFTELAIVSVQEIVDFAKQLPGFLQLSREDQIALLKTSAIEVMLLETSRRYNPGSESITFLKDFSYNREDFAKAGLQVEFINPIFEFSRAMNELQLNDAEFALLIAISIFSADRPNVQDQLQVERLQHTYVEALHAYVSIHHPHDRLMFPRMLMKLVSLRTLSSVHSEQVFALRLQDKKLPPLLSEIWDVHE

[18] = biological target: Estrogen-related receptor gamma (Homo sapiens) (UniProt P62508); test: Effect on ERR3(NR3B3) dependent reporter activity in HEK293 cells at 20 uM; type: cell-based; method in brief: as §1
[19] = Brain concentration after 8 hours at 10mg/kg ip dose (10mg/ml suspension in 10%DMSO/10%Tween80); type: ADME, organism-based; details: mouse
Method in brief: (§3)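 Mice given a single 10mg/kg i.p. dose as a 10mg/ml suspension in 10/10/80 DMSO/Tween80/water. Brain levels (μM) measured at 2h and 8h post injection, with plasma sampled at 1, 2, 4 and 8h. Mean ± s.e.m., n=3.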

[20] = biological target: Hepatocyte nuclear factor 4-alpha (Homo sapiens) (UniProt P41235); test: Effect on HNF4A(NR2A1) dependent reporter activity in HEK293 cells at 20 uM; type: cell-based; method in brief: as §1
[21] = biological target: Vitamin D3 receptor (Homo sapiens) (UniProt P11473); test: Effect on VDR(NR1I1) dependent reporter activity in HEK293 cells at 20 uM; type: cell-based; method in brief: as §2
Mus musculus [22] = test: Decreased expression of REV-ERB responsive gene Srebf1 in mouse liver after 6 days at 100 mg/kg; type: functional, organism-based; design: dose 100 mg/kg
Mus musculus [23] = test: Change in total plasma cholesterol in diet-induced obese mice over 30 days at 100 mg/kg ip; type: functional, organism-based; design: dose 100 mg/kg; details: C57BL/6
[24] = Plasma concentration after 8 hours at 100mg/kg ip dose (10mg/ml solution in 15% Cremophor); type: ADME, organism-based; details: mouse, read-out: Conc_plasma
Method in brief: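 Single 100 mg/kg i.p. dose given to mice as a 10 mg/ml solution in 15% Cremophor. Plasma drug concentration (μM) was measured at 2 and 8 h post-injection. Mean ± s.e.m., n=3.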

Mus musculus [25] = test: Change in plasma glucose in diet-induced obese mice over 30 days at 100 mg/kg ip; type: functional, organism-based; design: dose 100 mg/kg; details: C57BL/6
[26] = biological target: Thyroid hormone receptor alpha (Homo sapiens) (UniProt P10827); test: Effect on THRA(NR1A1) dependent reporter activity in HEK293 cells at 20 uM; type: cell-based; method in brief: as §2
Thyroid hormone receptor alpha (Homo sapiens), sequence (P10827 whole entry): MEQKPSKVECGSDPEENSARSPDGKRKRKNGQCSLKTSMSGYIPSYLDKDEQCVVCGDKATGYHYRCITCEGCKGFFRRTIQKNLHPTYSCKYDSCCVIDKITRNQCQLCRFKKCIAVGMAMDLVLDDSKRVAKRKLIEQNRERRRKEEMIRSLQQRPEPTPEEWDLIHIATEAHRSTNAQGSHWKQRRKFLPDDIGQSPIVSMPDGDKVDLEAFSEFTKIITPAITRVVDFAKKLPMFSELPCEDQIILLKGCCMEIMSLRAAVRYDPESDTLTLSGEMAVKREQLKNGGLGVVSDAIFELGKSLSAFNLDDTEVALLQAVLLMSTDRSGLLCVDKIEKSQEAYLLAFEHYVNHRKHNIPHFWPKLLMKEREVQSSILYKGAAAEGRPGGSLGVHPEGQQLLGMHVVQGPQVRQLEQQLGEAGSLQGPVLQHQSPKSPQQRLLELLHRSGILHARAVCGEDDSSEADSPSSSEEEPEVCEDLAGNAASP

[27] = biological target: Peroxisome proliferator-activated receptor alpha (Homo sapiens) (UniProt Q07869); test: Effect on PPARA(NR1C1) dependent reporter activity in HEK293 cells at 20 uM; type: cell-based; method in brief: as §1
[28] = biological target: COUP transcription factor 1 (Homo sapiens) (UniProt P10589); test: Effect on TFCOUP1(NR2F1) dependent reporter activity in HEK293 cells at 20 uM; type: cell-based; method in brief: as §2
COUP transcription factor 1 (Homo sapiens), sequence (P10589 whole entry): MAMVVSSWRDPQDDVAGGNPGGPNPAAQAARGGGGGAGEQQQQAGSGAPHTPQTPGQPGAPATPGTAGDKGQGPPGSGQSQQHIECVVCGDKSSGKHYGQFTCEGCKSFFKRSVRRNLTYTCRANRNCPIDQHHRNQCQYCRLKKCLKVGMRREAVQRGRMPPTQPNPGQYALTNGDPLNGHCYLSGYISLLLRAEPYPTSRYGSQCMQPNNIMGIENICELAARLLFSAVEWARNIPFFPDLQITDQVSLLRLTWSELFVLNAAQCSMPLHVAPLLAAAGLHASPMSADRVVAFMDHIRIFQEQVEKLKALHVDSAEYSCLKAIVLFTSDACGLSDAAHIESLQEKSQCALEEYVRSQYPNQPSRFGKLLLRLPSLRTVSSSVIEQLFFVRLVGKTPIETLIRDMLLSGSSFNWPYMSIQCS

[29] = biological target: Retinoic acid receptor beta (Homo sapiens) (UniProt P10826); test: Effect on RARB(NR1B2) dependent reporter activity in HEK293 cells at 20 uM; type: cell-based; method in brief: as §1
Retinoic acid receptor beta (Homo sapiens), sequence (P10826 whole entry): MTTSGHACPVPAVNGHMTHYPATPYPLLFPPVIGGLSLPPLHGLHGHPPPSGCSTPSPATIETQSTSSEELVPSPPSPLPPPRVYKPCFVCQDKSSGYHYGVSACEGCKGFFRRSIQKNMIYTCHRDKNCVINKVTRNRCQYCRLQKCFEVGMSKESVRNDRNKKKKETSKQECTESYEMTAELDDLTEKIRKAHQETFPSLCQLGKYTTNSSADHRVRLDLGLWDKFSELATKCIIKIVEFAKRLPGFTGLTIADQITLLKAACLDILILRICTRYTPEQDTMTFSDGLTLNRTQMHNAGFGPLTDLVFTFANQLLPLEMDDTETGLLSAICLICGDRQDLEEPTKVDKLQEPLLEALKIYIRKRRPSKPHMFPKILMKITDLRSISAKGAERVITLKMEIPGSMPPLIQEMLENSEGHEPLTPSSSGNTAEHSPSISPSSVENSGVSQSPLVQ

[30] = biological target: Nuclear receptor subfamily 2 group C member 1 (Homo sapiens) (UniProt P13056); test: Effect on TR2(NR2C1) dependent reporter activity in HEK293 cells at 20 uM; type: cell-based; method in brief: as §2
[31] = Brain concentration after 2 hours at 10mg/kg ip dose (10mg/ml suspension in 10%DMSO/10%Tween80); type: ADME, organism-based; details: mouse, read-out: Conc_brain; method in brief: as §3
[32] = Decrease in Srebf1 gene expression; type: functional; details: Mus musculus, Liver

Nuclear receptor ROR-gamma (Homo sapiens), sequence (P51449 whole entry, the tested form may be a part): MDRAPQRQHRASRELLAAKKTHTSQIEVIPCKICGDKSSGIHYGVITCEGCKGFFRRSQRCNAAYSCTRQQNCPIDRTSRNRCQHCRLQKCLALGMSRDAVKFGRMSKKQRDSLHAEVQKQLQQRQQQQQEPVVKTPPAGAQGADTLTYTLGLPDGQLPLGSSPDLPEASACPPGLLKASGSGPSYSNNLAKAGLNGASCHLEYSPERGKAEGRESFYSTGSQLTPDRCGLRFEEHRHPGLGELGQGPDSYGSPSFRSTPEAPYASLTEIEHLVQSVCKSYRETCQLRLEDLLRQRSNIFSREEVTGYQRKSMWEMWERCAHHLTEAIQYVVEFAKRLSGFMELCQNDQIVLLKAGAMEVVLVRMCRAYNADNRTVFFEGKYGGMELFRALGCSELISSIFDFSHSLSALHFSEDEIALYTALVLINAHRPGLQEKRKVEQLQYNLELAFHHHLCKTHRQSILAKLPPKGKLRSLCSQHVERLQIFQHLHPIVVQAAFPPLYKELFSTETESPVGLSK

Structure (SMILES) | inhibition [1] | concentration at 4 h [2] | Inhibition [3] | inhibition [4] | inhibition [6] | inhibition [7] | inhibition [8] | Inhibition [10] | inhibition [12] | inhibition [13] | inhibition [14] | inhibition [15] | inhibition [16] | inhibition [17] | inhibition [18] | inhibition [20] | inhibition [21] | Reduced_Srebf1_gene_exp (Mus musculus [22]) | concentration at 8 h [24] | inhibition [26] | further results
CCOC(=O)N1CCC(CN(Cc2ccc(Cl)cc2)Cc2ccc([N+](=O)[O-])s2)C1 (configuration not stated) [SR9009] | inactive | 220 nM | Not Active | inactive | inactive | inactive | inactive | Not Active | inactive | inactive | inactive | inactive | inactive | inactive | inactive | inactive | inactive | Active | 1500 nM | inactive | Plasma leptin (Mus musculus [5]): -80%; Plasma insulin (Mus musculus [9]): -35%; Plasma NEFA (Mus musculus [11]): -23%; concentration at 8 h ([19]; brain, read-out: Conc_brain): 110 nM; Plasma cholesterol (Mus musculus [23]): -47%; Plasma glucose (Mus musculus [25]): -19%; inhibition [27]: inactive; inhibition [28]: inactive; inhibition [29]: inactive; inhibition [30]: inactive
CCCCCNC(=O)N1CCC(CN(Cc2ccc(Cl)cc2)Cc2ccc([N+](=O)[O-])s2)C1 (configuration not stated) [SR9011] | inactive | 110 nM | Not Active | inactive | inactive | inactive | inactive | Not Active | inactive | inactive | inactive | inactive | inactive | inactive | inactive | inactive | inactive | Active | 740 nM | inactive | concentration at 2 h [31]: 240 nM; ED50 [32]: 67 mg/kg; Conc_brain ([19]; in vivo, 8 h): Not Detected; inhibition [27]: inactive; inhibition [28]: inactive; inhibition [29]: inactive; inhibition [30]: inactive
